Results as given in ChEMBL document CHEMBL3526126, “Amide hydrolysis of a novel chemical series of microsomal prostaglandin E synthase-1 inhibitors induces kidney toxicity in the rat” (Drug Metab Dispos, 2013).
In brackets after ≈: the same amount, converted by molar mass.

How the values were obtained:
Rattus norvegicus [1] = assay: Drug metabolism in Wistar Hannover rat assessed as formation of 4-(phenylethynyl)benzoic acid metabolite conjugated with mono-oxidized metabolite in plasma at 500 umol/kg, po qd administered for 7 days measured on day 7 by LC-MS analysis; assay type: ADME, organism-based; settings: in vivo, 168 h
[2] = Drug metabolism in Sprague-Dawley rat hepatocytes assessed as formation of 4-(phenylethynyl)benzoic acid metabolite hyd at 1 to 10 uM by LC-MS analysis; assay type: ADME, cell-based, Hepatocyte
Procedure, shortened: (§1)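 Hepatocytes at 1 × 10^6 cells/ml in William's medium incubated at 37°C with gentle shaking under 5% CO2. Substrate was at […]. Metabolites were analysed by LC-MS.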

Rattus norvegicus [3] = assay: Drug metabolism in Wistar Hannover rat assessed as formation of oxidized and sulfate-conjugated metabolite in plasma at 500 umol/kg, po qd administered for 7 days measured on day 7 by LC-MS analysis; assay type: ADME, organism-based; settings: in vivo, 168 h
Rattus norvegicus [4] = assay: Toxicity in Wistar Hannover rat kidney assessed as hemorrhage in renal pelvis at 1000 umol/kg, po qd administered for 7 days measured after day 8 by hematoxylin/eosin staining-based light microscopic analysis; assay type: organism-based; settings: in vivo, 168 h
Procedure, shortened: (§2)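 Wistar Hannover rats, about 8 weeks old, were gavaged once daily (10 ml/kg) for 7 days. One day after the last dose they were killed by carotid exsanguination under isoflurane/oxygen. Kidneys were fixed in buffered formalin, embedded in paraffin, sectioned, stained with hematoxylin and eosin, and examined by light microscopy.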

[5] = AUC (0 to 24 hrs) in male Wistar Hannover rat at 1000 umol/kg, po qd measured on day 1; settings: plasma
[6] = AUC (0 to 24 hrs) in male Wistar Hannover rat at 500 umol/kg, po qd measured on day 1; settings: plasma
Rattus norvegicus [7] = assay: Toxicity in Wistar Hannover rat kidney assessed as presence of dilated tubules with cellular remnants within lumen at 1000 umol/kg, po qd administered for 7 days measured on day 7 by necroscopic analysis; assay type: organism-based; settings: in vivo, 168 h
[8] = AUC (0 to 24 hrs) in female Wistar Hannover rat at 500 umol/kg, po qd administered for 7 days measured on day 7; settings: plasma
[9] = Solubility in rat urine at pH 7 after 5 hrs; assay type: physicochemical
Procedure, shortened: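 Samples in rat urine at pH 7.0 were incubated at 37°C for 5 hours. They were analysed by HPLC on a C18 column with photodiode array and single mass detection.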

Rattus norvegicus [10] = assay: Toxicity in Wistar Hannover rat kidney assessed as increase in plasma creatinine level at 1000 umol/kg, po qd administered for 7 days measured on day 7; assay type: organism-based; settings: in vivo, 168 h
Procedure, shortened: (§3)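 Wistar Hannover rats, about 8 weeks old, were acclimatized about 2 weeks and randomized by body weight. Dosing was by oral gavage (10 ml/kg) once daily for 7 days, with vehicle controls. At the end of dosing, plasma (lithium heparin) was taken from the orbital plexus under isoflurane/oxygen anaesthesia, and urea and creatinine were measured.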

Rattus norvegicus [11] = assay: Toxicity in Wistar Hannover rat kidney assessed as papillitis at 1000 umol/kg, po qd administered for 7 days measured after day 8 by hematoxylin/eosin staining-based light microscopic analysis; assay type: organism-based; settings: in vivo, 168 h; procedure, shortened: as §2
Rattus norvegicus [12] = assay: Toxicity in Wistar Hannover rat kidney assessed as dilated tubules with hypertrophic nuclei and cytoplasm at 1000 umol/kg, po qd administered for 7 days measured on day 7 by necroscopic analysis; assay type: organism-based; settings: in vivo, 168 h
Rattus norvegicus [13] = assay: Toxicity in Wistar Hannover rat kidney assessed as transitional cell hyperplasia at 1000 umol/kg, po qd administered for 7 days measured after day 8 by hematoxylin/eosin staining-based light microscopic analysis; assay type: organism-based; settings: in vivo, 168 h; procedure, shortened: as §2
[14] = AUC (0 to 24 hrs) in Sprague-Dawley rat at 1000 umol/kg, po qd administered for 7 days measured on day 7; assay type: ADME, organism-based; parameters: time < 24 hr, dose 1000 umol/kg, route oral; settings: plasma
Procedure, shortened: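 Toxicity study 2: 2 female satellite rats per dose group. Dosing was once daily by oral gavage (10 ml/kg) for 7 days. Tail-vein EDTA blood was taken at 2, 4, 6, 7 and 24 h on day 1 and on day 7, then chilled and centrifuged to plasma. Parent and M1 were quantified by LC-MS/MS, with M1 measured in negative electrospray mode.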

[15] = Cmax in female Wistar Hannover rat at 1000 umol/kg, po qd measured on day 1; settings: in vivo
Rattus norvegicus [16] = assay: Toxicity in Wistar Hannover rat kidney assessed as increase in plasma urea level at 1000 umol/kg, po qd administered for 7 days measured on day 7; assay type: organism-based; settings: in vivo, 168 h; procedure, shortened: as §3
[17] = Drug metabolism in Beagle dog hepatocytes assessed as amide hydrolysis at 1 to 10 uM by LC-MS analysis; assay type: ADME, cell-based, Canis lupus familiaris, Hepatocyte
Procedure, shortened: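 Cryopreserved male Beagle dog hepatocytes at 1 × 10^6 cells/ml in William's medium, shaken gently at 37°C under 5% CO2. Substrate was tested at two concentrations (1 and 10). Metabolites, including amide-hydrolysis products, were analysed by LC-MS.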

[18] = Drug metabolism in freshly prepared human hepatocytes assessed as amide hydrolysis at 1 to 10 uM by LC-MS analysis; assay type: ADME, cell-based, Hepatocyte; procedure, shortened: as §1
[19] = Drug metabolism in Sprague-Dawley rat hepatocytes assessed as formation of benzene-1,2-disulfonamide metabolite M1 at 1 to 10 uM by LC-MS analysis; assay type: ADME, cell-based, Hepatocyte; procedure, shortened: as §1
Rattus norvegicus [20] = assay: Toxicity in Wistar Hannover rat kidney assessed as multiple pyogranuloma in renal pelvis at 1000 umol/kg, po qd administered for 7 days measured after day 8 by hematoxylin/eosin staining-based light microscopic analysis; assay type: organism-based; settings: in vivo, 168 h; procedure, shortened: as §2
[21] = Cmax in female Wistar Hannover rat at 500 umol/kg, po qd measured on day 1; settings: in vivo
Rattus norvegicus [22] = assay: Toxicity in Wistar Hannover rat kidney assessed as free crystals in renal pelvis at 1000 umol/kg, po qd administered for 7 days measured after day 8 by hematoxylin/eosin staining-based light microscopic analysis; assay type: organism-based; settings: in vivo, 168 h; procedure, shortened: as §2
Rattus norvegicus [23] = assay: Drug metabolism in Wistar Hannover rat assessed as formation of [14C]-4-(phenylethynyl)benzoic acid metabolite hyd in plasma at 500 umol/kg, po qd administered for 7 days measured on day 7 by radio monitoring method; assay type: ADME, organism-based; settings: in vivo, 168 h
[24] = Cmax in male Wistar Hannover rat at 500 umol/kg, po qd administered for 7 days measured on day 7; settings: in vivo
[25] = AUC (0 to 24 hrs) in male Wistar Hannover rat at 500 umol/kg, po qd administered for 7 days measured on day 7; settings: plasma
[26] = Effect on rat mPGES-1
Rattus norvegicus [27] = assay: Toxicity in Wistar Hannover rat kidney assessed as increase in organ weight at 1000 umol/kg, po qd administered for 7 days measured on day 7 by necroscopic analysis; assay type: organism-based; settings: in vivo, 168 h
[28] = Drug metabolism in Sprague-Dawley rat hepatocytes assessed as formation of 4-(phenylethynyl)benzoic acid metabolite hyd at 1 to 10 uM by radio monitoring method; assay type: ADME, cell-based, Hepatocyte
Procedure, shortened: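 Hepatocytes at 1 × 10^6 cells/ml in William's medium were incubated at 37°C with gentle shaking under 5% CO2, with substrate at […]. Separation was on an Atlantis T3 column (100 × 4.6 mm) at 1 ml/min, split 1:20 to the ion source and a flow scintillation monitor. Scintillation cocktail was added at 4 ml/min through a 0.5 ml flow cell.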

Rattus norvegicus [29] = assay: Toxicity in Wistar Hannover rat kidney assessed as presence of dilated tubules mixed with basophils at 1000 umol/kg, po qd administered for 7 days measured on day 7 by necroscopic analysis; assay type: organism-based; settings: in vivo, 168 h

Drug metabolism (Rattus norvegicus [1]): metabolite_detected
Drug metabolism [2]: metabolite_detected
Drug metabolism (Rattus norvegicus [3]): metabolite_detected
AUC(0-t) at 24 h [5]: 610 µM·h
AUC(0-t) at 24 h [6]: 840 µM·h
AUC at 24 h [8]: 430 µM·h
solubility at 5 h [9]: 45 µM (≈ 19.8 µg/mL)
AUC at 24 h [14]: 990 µM·h
Cmax [15]: 75 µM
Drug metabolism [17]: metabolite_not_detected
Drug metabolism [18]: metabolite_not_detected
Drug metabolism [19]: metabolite_not_detected
Cmax [21]: 38 µM
Drug metabolism (Rattus norvegicus [23]): metabolite_detected
Cmax [24]: 68 µM
AUC at 24 h [25]: 480 µM·h
Activity [26]: Not Active
Drug metabolism [28]: metabolite_detected
SMILES: NS(=O)(=O)c1ccccc1S(=O)(=O)NC(=O)c1ccc(C#Cc2ccccc2)cc1
Activity (Rattus norvegicus [4]): Toxic
Activity (Rattus norvegicus [7]): Toxic
Activity (Rattus norvegicus [10]): Toxic
Activity (Rattus norvegicus [11]): Toxic
Activity (Rattus norvegicus [12]): Toxic
Activity (Rattus norvegicus [13]): Toxic
Activity (Rattus norvegicus [16]): Toxic
Activity (Rattus norvegicus [20]): Toxic
Activity (Rattus norvegicus [22]): Toxic
Activity (Rattus norvegicus [27]): Toxic
Activity (Rattus norvegicus [29]): Toxic
